Data: ChEMBL document CHEMBL1137764, “Design, synthesis, antibacterial activity and physicochemical parameters of novel N-4-piperazinyl derivatives of norfloxacin” (Bioorg Med Chem, 2009)
≈ marks a conversion by molar mass, not a printed value.

Key:
Pseudomonas aeruginosa [1] = assay: Antimicrobial activity against Pseudomonas aeruginosa at 4 ug/ml after 24 hrs by agar diffusion technique; assay type: functional; settings: read-out: DIZ
Summary of the method: (§1)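 Strains came from a university microbiology department. Inocula were 10⁶ CFU/mL. Mueller-Hinton agar was seeded with culture, poured 3–4 mm thick, and 10 mm cups were bored. Compounds were dissolved in DMF (10 mg/mL stock), diluted, and the solution was placed in the cups. Plates were incubated at 37 °C overnight. Inhibition zone diameter (mm) was read at 24 h.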

Pseudomonas aeruginosa [2] = assay: Antimicrobial activity against Pseudomonas aeruginosa at 16 ug/ml after 24 hrs by agar diffusion technique; assay type: functional; settings: read-out: DIZ; summary of the method: as §1
Pseudomonas aeruginosa [3] = assay: Antimicrobial activity against Pseudomonas aeruginosa at 64 ug/ml after 24 hrs by agar diffusion technique; assay type: functional; settings: read-out: DIZ; summary of the method: as §1
Pseudomonas aeruginosa [4] = assay: Antimicrobial activity against Pseudomonas aeruginosa at 128 ug/ml after 24 hrs by agar diffusion technique; assay type: functional; settings: read-out: DIZ; summary of the method: as §1
Pseudomonas aeruginosa [5] = assay: Antimicrobial activity against Pseudomonas aeruginosa at 512 ug/ml after 24 hrs by agar diffusion technique; assay type: functional; settings: read-out: DIZ; summary of the method: as §1
Escherichia coli [6] = assay: Antimicrobial activity against Escherichia coli at 4 ug/ml after 24 hrs by agar diffusion technique; assay type: functional; settings: read-out: DIZ; summary of the method: as §1
Escherichia coli [7] = assay: Antimicrobial activity against Escherichia coli at 16 ug/ml after 24 hrs by agar diffusion technique; assay type: functional; settings: read-out: DIZ; summary of the method: as §1
Escherichia coli [8] = assay: Antimicrobial activity against Escherichia coli at 64 ug/ml after 24 hrs by agar diffusion technique; assay type: functional; settings: read-out: DIZ; summary of the method: as §1
Escherichia coli [9] = assay: Antimicrobial activity against Escherichia coli at 128 ug/ml after 24 hrs by agar diffusion technique; assay type: functional; settings: read-out: DIZ; summary of the method: as §1
Escherichia coli [10] = assay: Antimicrobial activity against Escherichia coli at 512 ug/ml after 24 hrs by agar diffusion technique; assay type: functional; settings: read-out: DIZ; summary of the method: as §1
Klebsiella pneumoniae [11] = assay: Antimicrobial activity against Klebsiella pneumoniae at 4 ug/ml after 24 hrs by agar diffusion technique; assay type: functional; settings: read-out: DIZ; summary of the method: as §1
Klebsiella pneumoniae [12] = assay: Antimicrobial activity against Klebsiella pneumoniae at 16 ug/ml after 24 hrs by agar diffusion technique; assay type: functional; settings: read-out: DIZ; summary of the method: as §1
Klebsiella pneumoniae [13] = assay: Antimicrobial activity against Klebsiella pneumoniae at 64 ug/ml after 24 hrs by agar diffusion technique; assay type: functional; settings: read-out: DIZ; summary of the method: as §1
Klebsiella pneumoniae [14] = assay: Antimicrobial activity against Klebsiella pneumoniae at 128 ug/ml after 24 hrs by agar diffusion technique; assay type: functional; settings: read-out: DIZ; summary of the method: as §1
Klebsiella pneumoniae [15] = assay: Antimicrobial activity against Klebsiella pneumoniae at 512 ug/ml after 24 hrs by agar diffusion technique; assay type: functional; settings: read-out: DIZ; summary of the method: as §1
Staphylococcus aureus [16] = assay: Antimicrobial activity against Staphylococcus aureus at 4 ug/ml after 24 hrs by agar diffusion technique; assay type: functional; settings: read-out: DIZ; summary of the method: as §1
Staphylococcus aureus [17] = assay: Antimicrobial activity against Staphylococcus aureus at 16 ug/ml after 24 hrs by agar diffusion technique; assay type: functional; settings: read-out: DIZ; summary of the method: as §1
Staphylococcus aureus [18] = assay: Antimicrobial activity against Staphylococcus aureus at 64 ug/ml after 24 hrs by agar diffusion technique; assay type: functional; settings: read-out: DIZ; summary of the method: as §1
Staphylococcus aureus [19] = assay: Antimicrobial activity against Staphylococcus aureus at 128 ug/ml after 24 hrs by agar diffusion technique; assay type: functional; settings: read-out: DIZ; summary of the method: as §1
Staphylococcus aureus [20] = assay: Antimicrobial activity against Staphylococcus aureus at 512 ug/ml after 24 hrs by agar diffusion technique; assay type: functional; settings: read-out: DIZ; summary of the method: as §1
Pseudomonas aeruginosa [21] = assay: Antimicrobial activity against Pseudomonas aeruginosa after 24 hrs by agar diffusion technique; assay type: functional; settings: for MIC: Pseudomonas aeruginosa, 24 h
Summary of the method: (§2)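 Agar cup diffusion on Mueller-Hinton agar seeded from 10⁶ CFU/mL suspensions, with 10 mm cups in a 3–4 mm layer. Compounds were in DMF (10 mg/mL stock) at several concentrations. Plates were incubated at 37 °C and zones measured after 24 h. MIC was taken as the intercept of the plot of log concentration against inhibition zone diameter.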

Escherichia coli [22] = assay: Antimicrobial activity against Escherichia coli after 24 hrs by agar diffusion technique; assay type: functional; settings: for MIC: Escherichia coli, 24 h; summary of the method: as §2
Klebsiella pneumoniae [23] = assay: Antimicrobial activity against Klebsiella pneumoniae after 24 hrs by agar diffusion technique; assay type: functional; settings: for MIC: Klebsiella pneumoniae, 24 h; summary of the method: as §2
Staphylococcus aureus [24] = assay: Antimicrobial activity against Staphylococcus aureus after 24 hrs by agar diffusion technique; assay type: functional; settings: for MIC: Staphylococcus aureus, 24 h; summary of the method: as §2
[25] = Octanol-phosphate buffer partition coefficient, log D at pH 7.4 by spectrophotometry; assay type: physicochemical
Summary of the method: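 Shake-flask method. A 0.2 mg/mL stock was diluted into pH 7.4 phosphate buffer and mixed with an equal volume of n-octanol, phases mutually presaturated and protected from light. Samples were vortexed 3 min, then shaken 5 h at 25 °C. Both phases were assayed by UV at 270–280 nm. D is the molar concentration ratio, octanol to aqueous.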

Row | Structure (SMILES) | zone of inhibition at 4 µg/mL (Pseudomonas aeruginosa [1]) [mm] | zone of inhibition at 16 µg/mL (Pseudomonas aeruginosa [2]) [mm] | zone of inhibition at 64 µg/mL (Pseudomonas aeruginosa [3]) [mm] | zone of inhibition at 128 µg/mL (Pseudomonas aeruginosa [4]) [mm] | zone of inhibition at 512 µg/mL (Pseudomonas aeruginosa [5]) [mm] | zone of inhibition at 4 µg/mL (Escherichia coli [6]) [mm] | zone of inhibition at 16 µg/mL (Escherichia coli [7]) [mm] | zone of inhibition at 64 µg/mL (Escherichia coli [8]) [mm] | zone of inhibition at 128 µg/mL (Escherichia coli [9]) [mm] | zone of inhibition at 512 µg/mL (Escherichia coli [10]) [mm] | zone of inhibition at 4 µg/mL (Klebsiella pneumoniae [11]) [mm] | zone of inhibition at 16 µg/mL (Klebsiella pneumoniae [12]) [mm] | zone of inhibition at 64 µg/mL (Klebsiella pneumoniae [13]) [mm] | zone of inhibition at 128 µg/mL (Klebsiella pneumoniae [14]) [mm] | zone of inhibition at 512 µg/mL (Klebsiella pneumoniae [15]) [mm] | zone of inhibition at 4 µg/mL (Staphylococcus aureus [16]) [mm] | zone of inhibition at 16 µg/mL (Staphylococcus aureus [17]) [mm] | zone of inhibition at 64 µg/mL (Staphylococcus aureus [18]) [mm] | zone of inhibition at 128 µg/mL (Staphylococcus aureus [19]) [mm] | zone of inhibition at 512 µg/mL (Staphylococcus aureus [20]) [mm] | further results
1 | CCn1cc(C(=O)O)c(=O)c2cc(F)c(N3CCNCC3)cc21 [NORFLOXACIN] | 0 | 2 | 5 | 15 | 20 | 0 | 0 | 4 | 6 | 19 | 0 | 0 | 5 | 8 | 12 | 0 | 0 | 0 | 3 | 20 | logMIC (Pseudomonas aeruginosa [21]): 0.95; MIC (Pseudomonas aeruginosa [21]): 9 µg/mL (≈ 28.2 µM); logMIC (Escherichia coli [22]): 1.45; MIC (Escherichia coli [22]): 14 µg/mL (≈ 43.8 µM); logMIC (Klebsiella pneumoniae [23]): 0; MIC (Klebsiella pneumoniae [23]): 8 µg/mL (≈ 25.1 µM); logMIC (Staphylococcus aureus [24]): 1.81; MIC (Staphylococcus aureus [24]): 64 µg/mL (≈ 200 µM); logD [25]: -0.41
2 | CCn1cc(C(=O)O)c(=O)c2cc(F)c(N3CC[N+](CCO)(CCO)CC3)cc21.[Br-] | 0 | 0 | 0 | 0 | 0 | 0 | 4 | 7 | 9 | 12 | 0 | 0 | 4 | 5 | 11 | 0 | 0 | 0 | 0 | 14 | logMIC (Pseudomonas aeruginosa [21]): 2.71; MIC (Pseudomonas aeruginosa [21]): > 512 µg/mL; logMIC (Escherichia coli [22]): 0.6; MIC (Escherichia coli [22]): 4 µg/mL; logMIC (Klebsiella pneumoniae [23]): 1; MIC (Klebsiella pneumoniae [23]): 10 µg/mL; logMIC (Staphylococcus aureus [24]): 2.11; MIC (Staphylococcus aureus [24]): 128 µg/mL; logD [25]: 0.158
3 | CCn1cc(C(=O)O)c(=O)c2cc(F)c(N3CCN(Cn4cnc5ccccc54)CC3)cc21 | 0 | 0 | 0 | 0 | 15 | 0 | 3 | 6 | 7 | 10 | 0 | 0 | 3 | 8 | 20 | 0 | 0 | 0 | 0 | 3 | logMIC (Pseudomonas aeruginosa [21]): 2.11; MIC (Pseudomonas aeruginosa [21]): 128 µg/mL (≈ 285 µM); logMIC (Escherichia coli [22]): 0.6; MIC (Escherichia coli [22]): 4 µg/mL (≈ 8.9 µM); logMIC (Klebsiella pneumoniae [23]): 1.15; MIC (Klebsiella pneumoniae [23]): 14 µg/mL (≈ 31.1 µM); logMIC (Staphylococcus aureus [24]): 2.11; MIC (Staphylococcus aureus [24]): 128 µg/mL (≈ 285 µM); logD [25]: -0.043
4 | CCn1cc(C(=O)O)c(=O)c2cc(F)c(N3CCN(CN4C(=O)CCC4=O)CC3)cc21 | 0 | 9 | 13 | 15 | 27 | 0 | 0 | 0 | 0 | 5 | 8 | 15 | 20 | 22 | 31 | 0 | 4 | 12 | 13 | 22 | logMIC (Pseudomonas aeruginosa [21]): 0.7; MIC (Pseudomonas aeruginosa [21]): 5 µg/mL (≈ 11.6 µM); logMIC (Escherichia coli [22]): 0; MIC (Escherichia coli [22]): < 1 µg/mL; logMIC (Klebsiella pneumoniae [23]): 2.11; MIC (Klebsiella pneumoniae [23]): 128 µg/mL (≈ 297 µM); logMIC (Staphylococcus aureus [24]): 0.6; MIC (Staphylococcus aureus [24]): 4 µg/mL (≈ 9.29 µM); logD [25]: -0.8
5 | CCn1cc(C(=O)O)c(=O)c2cc(F)c(N3CCN(C=O)CC3)cc21 [4-N-FORMYL-1-PIPERAZINYL-NORFLOXACIN] | 0 | 2 | 7 | 13 | 13 | 2 | 2 | 2 | 4 | 13 | 0 | 0 | 0 | 0 | 8 | 7 | 8 | 8 | 15 | 12 | logMIC (Pseudomonas aeruginosa [21]): 0.78; MIC (Pseudomonas aeruginosa [21]): 6 µg/mL (≈ 17.3 µM); logMIC (Escherichia coli [22]): 1.04; MIC (Escherichia coli [22]): 11 µg/mL (≈ 31.7 µM); logMIC (Klebsiella pneumoniae [23]): 2.11; MIC (Klebsiella pneumoniae [23]): 128 µg/mL (≈ 369 µM); logMIC (Staphylococcus aureus [24]): 0; MIC (Staphylococcus aureus [24]): < 1 µg/mL; logD [25]: 0.087
